Active and inactive are the calls of the source. The rule behind the calls is not given here.
Key:
HeLa [1] = assay: Cell cycle arrest in human HeLa cells assessed as accumulation at G2/M phase after 24 hrs by flow cytometry; format: functional, cell-based
Procedure, shortened: (§1)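 5×10^5 HeLa or Jurkat cells exposed to graded compound concentrations for 24 h. Cells were fixed in ice-cold 70% ethanol, lysed with RNase A/0.1% Triton X-100 buffer and stained with propidium iodide. DNA content was read by flow cytometry. Phase percentages are mean ± SEM of three independent experiments.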

HeLa [2] = assay: Induction of apoptosis in human HeLa cells assessed as caspase 3 cleavage at 25 uM after 24 to 48 hrs by Western blot analysis; format: functional, cell-based
Procedure, shortened: (§2)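 HeLa cells treated 24 or 48 h at 25 µM, then lysed. 20 µg protein per lane was run on SDS-PAGE and transferred to PVDF. Membranes were probed 2 h at room temperature for cleaved caspase-9, caspase-3, cleaved PARP, Bcl-2, Mcl-1 or Bax, with peroxidase secondary antibody and ECL. β-Actin reprobe served as loading control.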

[3] = Antiproliferative activity against human RS4:11 cells assessed as reduction in cell viability after 72 hrs by MTT assay; format: functional, cell-based; conditions: RS4-11, 72 h
Procedure, shortened: (§3)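 Cells kept in RPMI-1640 (Jurkat, SEM, RS4;11) or DMEM (A549, HeLa, IGROV-1, HT-29) with 10% FBS plus penicillin/streptomycin. 8×10^3 cells per well were left 18 h at 37 °C in 5% CO2. Medium was then replaced with fresh medium holding graded compound concentrations from 10 mM DMSO stocks. Cells were incubated 72 h and viability read by MTT. IC50 is the mean ± SEM from dose–response curves of at least three independent experiments.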

HeLa [4] = assay: Induction of apoptosis in human HeLa cells assessed as reduction in Bcl-2 expression at 25 uM after 24 hrs by Western blot analysis; format: functional, cell-based; procedure, shortened: as §2
IGROV-1 = assay: Antiproliferative activity against human IGROV1 cells assessed as reduction in cell viability after 72 hrs by MTT assay; format: functional, cell-based; conditions: IGROV-1, 72 h; procedure, shortened: as §3
[5] = Antiproliferative activity against human SEM cells assessed as reduction in cell viability after 72 hrs by MTT assay; format: functional, cell-based; procedure, shortened: as §3
PBL [6] = assay: Cytotoxicity against resting human PBLs assessed as reduction in cell growth; format: cell-based
Procedure, shortened: (§4)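 Peripheral blood lymphocytes from healthy donors, tested either resting (no PHA) or PHA-stimulated. Value is the concentration reducing cell growth by 50%, mean ± SEM of three separate experiments.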

Tubulin (Bos taurus) = Tubulin (Bos taurus) (UniProt Q6B856+Q862L2+Q862F3); assay: Displacement of [3H]colchicine from bovine brain tubulin at 500 uM after 10 mins by liquid scintillation counting
HeLa [7] = assay: Induction of apoptosis in human HeLa cells assessed as late necrotic cells at 25 uM after 24 hrs using Annexin-V/PI staining by flow cytometry (reference value: 3.70 %); format: functional
HeLa [8] = assay: Induction of apoptosis in human HeLa cells assessed as caspase 9 cleavage at 25 uM after 24 to 48 hrs by Western blot analysis; format: functional, cell-based; procedure, shortened: as §2
PBL [9] = assay: Cytotoxicity against PHA-stimulated human PBLs assessed as reduction in cell growth; format: cell-based; procedure, shortened: as §4
HeLa [10] = assay: Upregulation of cyclin B protein level in human HeLa cells at 25 uM after 24 hrs by Western blot analysis; format: functional, cell-based
HeLa [11] = assay: Induction of apoptosis in human HeLa cells assessed as reduction in Bcl-2 expression at 25 uM after 48 hrs by Western blot analysis; format: functional, cell-based; procedure, shortened: as §2
LoVo = assay: Antiproliferative activity against human LoVo cells assessed as reduction in cell viability after 72 hrs by MTT assay; format: functional, cell-based
HeLa [12] = assay: Induction of apoptosis in human HeLa cells assessed as reduction in Mcl-1 expression at 25 uM after 24 hrs by Western blot analysis; format: functional, cell-based; procedure, shortened: as §2
HeLa [13] = assay: Induction of apoptosis in human HeLa cells assessed as mitochondrial membrane depolarization at 6.2 to 50 uM using JC-1 staining-based fluorescence assay; format: functional, cell-based; conditions: TDE = time-dependent effect
Procedure, shortened: (§5)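 Mitochondrial membrane potential was read with the JC-1 dye in HeLa cells after 24 or 48 h at graded concentrations. Data are mean ± SEM of three independent experiments.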

Jurkat [14] = assay: Cell cycle arrest in human Jurkat cells assessed as accumulation at G2/M phase after 24 hrs by flow cytometry; format: functional, cell-based; procedure, shortened: as §1
HeLa [15] = assay: Induction of apoptosis in human HeLa cells assessed as ROS production at 6.2 to 50 uM after 24 to 48 hrs using H2-DCFDA -based flow cytometry relative to control; format: functional, cell-based
Procedure, shortened: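 HeLa cells incubated 24 or 48 h at the indicated concentrations, stained with H2-DCFDA and analysed by flow cytometry. Data are mean ± SEM of three independent experiments.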

HeLa [16] = assay: Induction of apoptosis in human HeLa cells after 24 to 48 hrs using Annexin-V/PI staining by flow cytometry; format: functional, cell-based
Jurkat [17] = assay: Cell cycle arrest in human Jurkat cells assessed as accumulation at G2/M phase at 10 to 25 uM after 24 hrs by flow cytometry; format: functional, cell-based; procedure, shortened: as §1
Tubulin [18] = biological target: T1, Tubulin (Bos taurus, UniProt Q6B856+Q862L2+Q862F3); assay: Displacement of [3H]colchicine from bovine brain tubulin assessed as rate of assembly after 10 mins by liquid scintillation counting
Jurkat [19] = assay: Antiproliferative activity against human Jurkat cells assessed as reduction in cell viability after 72 hrs by MTT assay; format: functional, cell-based; procedure, shortened: as §3
HeLa [20] = assay: Upregulation of cdc25c protein level in human HeLa cells at 25 uM after 24 hrs by Western blot analysis; format: functional, cell-based
HeLa [21] = assay: Induction of apoptosis in human HeLa cells assessed as reduction in Mcl-1 expression at 25 uM after 48 hrs by Western blot analysis; format: functional, cell-based; procedure, shortened: as §2
Tubulin [22] = biological target: T1, Tubulin; assay: Inhibition of bovine brain tubulin assessed as rate of assembly preincubated for 15 mins by turbidimetry
Procedure, shortened: (§6)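 Bovine brain tubulin at 10 µM (1.0 mg/mL) in 0.8 M monosodium glutamate pH 6.6 with 4% DMSO and varying compound was preincubated 15 min at 30 °C, then chilled. GTP was added to 0.4 mM final and the temperature jumped from 0 to 30 °C. Turbidity was followed at 350 nm, scoring either maximum rate or extent of assembly at 20 min.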

HeLa [23] = assay: Induction of apoptosis in human HeLa cells at 6.2 to 50 uM using Annexin-V/PI staining by flow cytometry; format: functional, cell-based; conditions: TDE = time-dependent effect
HeLa [24] = assay: Induction of apoptosis in human HeLa cells assessed as early apoptotic cells at 25 uM after 24 hrs using Annexin-V/PI staining by flow cytometry (reference value: 5.26 %); format: functional
HeLa [25] = assay: Induction of apoptosis in human HeLa cells assessed as viable cells at 25 uM after 24 hrs using Annexin-V/PI staining by flow cytometry (reference value: 86.7 %); format: functional; conditions: read-out: Activity
HT-29 = assay: Antiproliferative activity against human HT-29 cells assessed as reduction in cell viability after 72 hrs by MTT assay; format: functional, cell-based; conditions: HT-29, 72 h; procedure, shortened: as §3
HeLa [26] = assay: Cell cycle arrest in human HeLa cells assessed as accumulation at G2/M phase at 25 uM after 24 hrs by flow cytometry; format: functional; procedure, shortened: as §1
HeLa [27] = assay: Antiproliferative activity against human HeLa cells assessed as reduction in cell viability after 72 hrs by MTT assay; format: functional, cell-based; procedure, shortened: as §3
CCRF-CEM = assay: Antiproliferative activity against human CEM cells assessed as reduction in cell viability after 72 hrs by MTT assay; format: functional, cell-based
HeLa [28] = assay: Upregulation of aurora kinase A protein level in human HeLa cells at 25 uM after 24 hrs by Western blot analysis; format: functional, cell-based
HeLa [29] = assay: Downregulation of cdc25c protein level in human HeLa cells at 25 uM after 24 hrs by Western blot analysis; format: functional, cell-based; conditions: in the assay text read “after 48 hrs” for “after 24 hrs”
Procedure, shortened: (§7)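 HeLa cells treated 24 or 48 h at 25 µM, then washed in PBS and lysed 30 min on ice. 20 µg protein per lane was resolved on 7.5–15% SDS-PAGE and blotted to PVDF. Blots were probed for cyclin B, p-cdc2 Tyr15, cdc25C and γH2A.X, with β-actin reprobe as loading control and ECL detection.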

Tubulin [30] = biological target: T1, Tubulin; assay: Inhibition of bovine brain tubulin assessed as extent of assembly preincubated for 15 mins by turbidimetry; procedure, shortened: as §6
HeLa [31] = assay: Induction of DNA damage in human HeLa cells assessed as increase in phosphorylated form of histone gamma-H2A.X level at 25 uM after 24 hrs by Western blot analysis; format: functional, cell-based; procedure, shortened: as §7
HeLa [32] = assay: Induction of apoptosis in human HeLa cells assessed as PARP cleavage at 25 uM after 24 to 48 hrs by Western blot analysis; format: functional, cell-based; procedure, shortened: as §2
HeLa [33] = assay: Downregulation of phosphorylated form of cdc25c protein level in human HeLa cells at 25 uM after 24 hrs by Western blot analysis; format: functional, cell-based; procedure, shortened: as §7
HeLa [34] = assay: Cell cycle arrest in human HeLa cells assessed as accumulation at G2/M phase at 10 to 25 uM after 24 hrs by flow cytometry; format: functional, cell-based; procedure, shortened: as §1
HeLa [35] = assay: Induction of apoptosis in human HeLa cells assessed as late apoptotic cells at 25 uM after 24 hrs using Annexin-V/PI staining by flow cytometry (reference value: 4.31 %); format: functional
HeLa [36] = assay: Induction of apoptosis in human HeLa cells assessed as mitochondrial membrane depolarization after 24 to 48 hrs using JC-1 staining-based fluorescence assay; format: functional, cell-based; procedure, shortened: as §5

COc1ccc2c(c1OC)C(=O)O[C@@H]2[C@H]1c2c(c(-c3ccccc3)c3c(c2OC)OCO3)CCN1C
Activity (HeLa [1]): Dose-dependent effect
Activity (HeLa [2]): Active
IC50 [3]: 2.4 µM
Activity (HeLa [4]): inactive
IC50 (IGROV-1): 68.1 µM
IC50 [5]: 3.2 µM
IC50 (PBL [6]): > 200 µM
inhibition (Tubulin (Bos taurus)): 14%
Activity (HeLa [7]): 18.1%
Activity (HeLa [8]): Active
IC50 (PBL [9]): 54.9 µM
Activity (HeLa [10]): Active
Activity (HeLa [11]): Active
IC50 (LoVo): 42.8 µM
Activity (HeLa [12]): Active
Activity (HeLa [13]): tde
Activity (Jurkat [14]): Dose-dependent effect
Activity (HeLa [15]): Active
Activity (HeLa [16]): Dose-dependent effect
Activity (Jurkat [17]): Active
IC50 (Tubulin [18]): > 400 µM
IC50 (Jurkat [19]): 5.4 µM
Activity (HeLa [20]): Active
Activity (HeLa [21]): Active
IC50 (Tubulin [22]): > 400 µM
Activity (HeLa [23]): tde
Activity (HeLa [24]): 15.9%
viability at 25 µM (HeLa [25]): 7.53%
IC50 (HT-29): 36.5 µM
Activity (HeLa [26]): >80%
IC50 (HeLa [27]): 7.4 µM
IC50 (CCRF-CEM): 5.2 µM
Activity (HeLa [28]): Active
Activity (HeLa [29]): Active
IC50 (Tubulin [30]): > 400 µM
Activity (HeLa [31]): Active
Activity (HeLa [32]): Active
Activity (HeLa [33]): Active
Activity (HeLa [34]): Active
Activity (HeLa [35]): 18.4%
Activity (HeLa [36]): Dose-dependent effect
